Assay results reported in PubChem BioAssay AID623885 (Vanderbilt Specialized Chemistry Center, 2012).
Calls of active or inactive are those of the source.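 How the source made its calls: active means mean half-maximal effective concentration under 30 µM; inactive means the rest.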

Target: Metabotropic glutamate receptor 3 (Rattus norvegicus) (UniProt P31422)
Test: rat mGlu3 negative modulators or antagonists, dose response, thallium flux, HEK/GIRK cells (AID 623885)
Settings: HEK293 GIRK rat mGlu3, thallium flux fluorescence; at 30 µM (top of the series)
In short: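 Test system – HEK cells stably co-expressing GIRK channels, M4 muscarinic receptor, rat mGlu3 · Compound – 10 points, 1:3 serial dilution · Times – dye loading 1 h room temperature, compounds ~2.5 min · Measured by – thallium influx through GIRK, FluoZin-2 AM fluorescence · Read-out – baseline-normalized fluorescence slope 5–15 s post thallium/agonist, four-parameter logistic fit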

Sequence of Metabotropic glutamate receptor 3 (Rattus norvegicus) (P31422 whole entry, looked up): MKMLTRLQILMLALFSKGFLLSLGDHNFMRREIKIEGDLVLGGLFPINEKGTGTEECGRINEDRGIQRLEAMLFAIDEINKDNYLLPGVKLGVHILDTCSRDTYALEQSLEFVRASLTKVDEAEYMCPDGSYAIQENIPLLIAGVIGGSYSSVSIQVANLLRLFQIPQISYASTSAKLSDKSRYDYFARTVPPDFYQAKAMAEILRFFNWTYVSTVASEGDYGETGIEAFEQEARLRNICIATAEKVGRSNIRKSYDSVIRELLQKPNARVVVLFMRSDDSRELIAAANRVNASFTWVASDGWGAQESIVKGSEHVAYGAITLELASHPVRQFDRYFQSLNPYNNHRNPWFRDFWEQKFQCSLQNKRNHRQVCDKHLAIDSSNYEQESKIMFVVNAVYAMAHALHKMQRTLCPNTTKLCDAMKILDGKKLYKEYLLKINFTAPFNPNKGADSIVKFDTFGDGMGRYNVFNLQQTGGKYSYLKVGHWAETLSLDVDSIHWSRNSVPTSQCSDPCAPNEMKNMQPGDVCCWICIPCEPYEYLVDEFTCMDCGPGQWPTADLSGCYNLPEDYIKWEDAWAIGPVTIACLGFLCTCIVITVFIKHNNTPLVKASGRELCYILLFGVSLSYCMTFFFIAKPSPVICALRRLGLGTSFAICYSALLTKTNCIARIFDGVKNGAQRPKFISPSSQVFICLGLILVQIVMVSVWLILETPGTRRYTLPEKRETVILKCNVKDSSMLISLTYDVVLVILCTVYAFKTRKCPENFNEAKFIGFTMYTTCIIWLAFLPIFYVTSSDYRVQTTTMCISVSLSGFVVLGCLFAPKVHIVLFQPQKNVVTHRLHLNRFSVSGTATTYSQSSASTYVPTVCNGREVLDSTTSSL

In order of falling percent of glutamate max response:
1. COc1ccc(C#Cc2ccc(C(=O)NC(C)(C)CO)cc2)cc1  162
2. COc1ccc(C#Cc2ccc(C(=O)NCCC(C)(C)O)cc2)cc1  114
3. O=C(c1ccc(C#Cc2ccc(C(F)(F)F)cc2)cc1)N1CCC(O)CC1  54.2
4. O=C(c1ccc(C#CCC2CCCC2)cc1)N1CCC(O)CC1  34
5. O=C(c1ccc(C#CCc2ccsc2)cc1)N1CCC(O)CC1  16.1
6. O=C(CN1CCc2cc(C#Cc3ccccc3)ccc2C1=O)NCCN1CCCCC1  3.68
7. COc1ccc(C#Cc2ccc(C(=O)N3CCCC(O)C3)cc2)cc1 (stereo not given)  -1.25

In the case of `COc1ccc(C#Cc2ccccc2C(=O)N2CCC(O)CC2)cc1`, the “percent of glutamate max response” value is reported as “inactive”.
In the case of `CCCC(O)C#Cc1ccc(C(=O)N2CCC(O)CC2)cc1` (stereo not given), the “percent of glutamate max response” value is reported as “inactive”.
With `O=C(c1ccc(C#CCN2C(=O)c3ccccc3C2=O)cc1)N1CCC(O)CC1` the “percent of glutamate max response” value was “inactive”.
